PG9 Ab binder: PG9 antibody binding by small molecule | hit rate 0.43% among 360,000 | TR-FRET gp120-PG9 antibody binding | inhibition, % at 6.7 µM | AID 624416; in the data active = inhibition above about 8.5%
NR2E3 ag-1: agonists of human nuclear receptor NR2E3. AID 2300. GST-NR2E3/biotin-RetCOR TR-FRET, 1536-well. Q9Y5X4. inhibition of corepressor binding, % at 4.78 µM. hit rate 0.12% among 320,000;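 active = percent inhibition above the cutoff of mean plus 3 SD of all tested compounds, set per screening campaign, cut at about 20% in these data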;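 note: 0% = DMSO wells and 100% = biotin wells as full block of FRET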
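System: GST-tagged NR2E3 plus biotinylated RetCOR corepressor; Buffer or medium: pH 7.5 Tris-based buffer; Probe or stimulus: RetCOR corepressor, biotinylated, 7 nM; Doses: compound at 4.8 µM, single dose; Schedule: 5 h incubation at 4 °C; Technique: time-resolved FRET; Evaluation: percent inhibition of TR-FRET ratio; Replication: one well per compound, singlicate testing.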
MT1-MMP act inh: inhibitors of human MT1-MMP activation. HT1080 RFP-PRO-GFP cells, GFP/RFP ratio fluorescence, overnight; percent of plate control window, DMSO zero. GFP/RFP ratio change, % at 20 µM. hit rate 0.061% among 360,000. AID 651647;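 active = GFP/RFP ratio change of at least 30% with cell ATP level not reduced by more than half and red fluorescence within 50% of control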
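Assay system – RFP-PRO-GFP reporter HT1080 cells · Compound dosing – single dose of 20 µM compound, 1% DMSO final · Incubation – overnight compound exposure at 37 °C · Measure – GFP/RFP fluorescence ratio · Benchmarks – DMSO wells and RFP-L50D-GFP cells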
NR2E3 ag-2: human photoreceptor-specific nuclear receptor agonism; Q9Y5X4; CHO-S Gal4-NCOR/VP16-NR2E3 two-hybrid, luciferase; inhibition of corepressor binding, % at 3.98 µM; hit rate 0.35% among 360,000;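 active = inhibition above the mean of all tested compounds plus 3 SD, cut at about 70% in these data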;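 note: 0% = DMSO with NR2E3 transfected cells and 100% = cells lacking NR2E3 construct; higher means lower luciferase signal from less NR2E3 corepressor binding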
Rev-erbA mod: modulates human Rev-erb alpha binding to DNA; hit rate 0.79% among 370,000; AID 1259318; activity, % at 10 µM; P20393; Rev-erbα–FITC-DNA binding, fluorescence polarization, 90 min;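 active = activity above about 14%, limit read from the data; passing the limit was not always enough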;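 note: 0% = DMSO wells with 35 nM protein and 100% = DMSO wells with 750 nM protein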
Target sequence (P20393 whole entry, looked up): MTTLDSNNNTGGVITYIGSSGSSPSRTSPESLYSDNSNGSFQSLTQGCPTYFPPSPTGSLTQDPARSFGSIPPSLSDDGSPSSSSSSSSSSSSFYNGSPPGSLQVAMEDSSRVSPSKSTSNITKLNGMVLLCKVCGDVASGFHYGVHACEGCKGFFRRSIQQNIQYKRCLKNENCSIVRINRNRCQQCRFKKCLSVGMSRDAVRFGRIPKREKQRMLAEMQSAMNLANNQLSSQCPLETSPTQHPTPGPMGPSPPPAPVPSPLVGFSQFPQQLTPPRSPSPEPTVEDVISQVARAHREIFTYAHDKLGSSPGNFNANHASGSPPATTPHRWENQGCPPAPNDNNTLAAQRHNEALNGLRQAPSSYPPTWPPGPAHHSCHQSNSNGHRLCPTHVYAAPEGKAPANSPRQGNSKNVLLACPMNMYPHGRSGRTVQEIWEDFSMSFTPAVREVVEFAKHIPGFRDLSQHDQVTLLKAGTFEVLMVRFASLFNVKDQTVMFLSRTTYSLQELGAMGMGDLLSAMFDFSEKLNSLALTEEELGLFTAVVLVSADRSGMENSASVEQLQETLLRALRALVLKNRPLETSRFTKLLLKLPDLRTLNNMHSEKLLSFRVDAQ
SKN-1 block: inhibitors of C. elegans SKN-1 | C. elegans VP596 Pgst-4::GFP/RFP ratio, acrylamide-induced, 24 h | inhibition, % at 21.8 µM | hit rate 0.49% among 360,000;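 active = interference check ratio from 0.5 to 1.5 plus GFP to RFP signal ratio inhibition reaching or exceeding a fixed threshold, cut at about 30% in these data, passing the limit was not always enough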
NR1D1 mod conf: Rev-erb alpha (human) modulation, hit confirmation. activation, % at 25 µM. Rev-erb alpha FITC-DNA binding, fluorescence polarization, 90 min. hit rate 61% among 3,000. shares compounds with Rev-erbA mod;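 active = activation at or above a set limit, or at least 3 SD above the negative control mean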;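 note: 0% = 35 nM protein with DMSO and 100% = 750 nM protein high control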
Numbers without * were called inactive. An excerpt weighted towards active compounds, which were near 1.9% of everything screened.

How did COCCCN=C1NN=C(c2cc(C)n(-c3ccccc3F)c2C)CS1 do in these assays?
PG9 Ab binder: 0.3; NR2E3 ag-1: -1.8; MT1-MMP act inh: -0.6; NR2E3 ag-2: -41.1; Rev-erbA mod: 2.8; SKN-1 block: 9.1

How did O=C(Nc1nc(-c2ccc3c(c2)Cc2ccccc2-3)cs1)c1ccccc1 do in these assays?
PG9 Ab binder: -2.6; NR2E3 ag-1: 1.9; MT1-MMP act inh: 2.8; NR2E3 ag-2: -39.5; Rev-erbA mod: 50.0*; SKN-1 block: 2.8; NR1D1 mod conf: 14.0

What do the screens show for `CCC(C)NC(=O)c1ccc2nc(Cc3ccc(OC)cc3)oc2c1` (stereo unspecified)?
PG9 Ab binder: -0.7; NR2E3 ag-1: -0.1; MT1-MMP act inh: 0.0; NR2E3 ag-2: -19.0; Rev-erbA mod: 2.1; SKN-1 block: 6.1

What do the screens show for `O=C(NNc1c2ccccc2nc2ccccc12)c1cccc(O)c1`?
PG9 Ab binder: -12.4; NR2E3 ag-1: -3.2; MT1-MMP act inh: 12.9; NR2E3 ag-2: -9.1; Rev-erbA mod: 19.8*; SKN-1 block: 4.0; NR1D1 mod conf: 15.9

Results for Cc1cc2c(=O)oc(-c3ccc(Br)cc3)nc2s1 ?
PG9 Ab binder: 0.3; NR2E3 ag-1: -0.1; MT1-MMP act inh: 4.3; NR2E3 ag-2: -20.6; Rev-erbA mod: 31.0*; SKN-1 block: 4.9; NR1D1 mod conf: 7.1

What do the screens show for `O=C(Nc1ccc(Cl)cn1)c1cc2c(s1)-c1ccccc1OC2`?
PG9 Ab binder: 0.4; NR2E3 ag-1: -0.7; MT1-MMP act inh: 0.1; NR2E3 ag-2: -25.6; Rev-erbA mod: 29.8*; SKN-1 block: 37.8*; NR1D1 mod conf: 6.7

Results for CCN(CC)c1ccc(S(=O)(=O)N2CCCCC2)cc1NC(=O)C1CSC2(C)CCC(=O)N12 (stereo unspecified) ?
PG9 Ab binder: 0.7; NR2E3 ag-1: 1.3; MT1-MMP act inh: -0.5; NR2E3 ag-2: -2.1; Rev-erbA mod: 22.8*; SKN-1 block: -5.9; NR1D1 mod conf: 21.7*

What do the screens show for `O=C(NC1CCCC1)c1c[nH]c2ccc(F)cc2c1=O`?
PG9 Ab binder: 0.7; NR2E3 ag-1: 3.9; MT1-MMP act inh: 3.3; NR2E3 ag-2: -12.1; Rev-erbA mod: 5.8; SKN-1 block: 12.8

How did Cc1ccc2nc(-c3ccc(NC(=O)CN4C(=O)NC(C)(c5ccc(OC(F)F)cc5)C4=O)cc3)sc2c1 (stereo unspecified) do in these assays?
PG9 Ab binder: 4.3; NR2E3 ag-1: -0.1; MT1-MMP act inh: 6.6; NR2E3 ag-2: -131.2; Rev-erbA mod: 24.1*; SKN-1 block: 11.2; NR1D1 mod conf: 7.8

How did CCC[C@@H]1C[C@@H](C(=O)N[C@@H]([C@H]2O[C@H](SC)[C@H](OP(=O)(O)O)[C@@H](O)[C@H]2O)[C@H](C)Cl)N(C)C1 do in these assays?
Rev-erbA mod: -5.6

What do the screens show for `COc1cc(C(=O)Nc2nc3ccc(S(C)(=O)=O)cc3s2)cc(OC)c1C`?
PG9 Ab binder: 2.7; NR2E3 ag-1: 4.3; MT1-MMP act inh: 1.6; NR2E3 ag-2: -31.7; Rev-erbA mod: 21.0*; SKN-1 block: 2.2; NR1D1 mod conf: 9.7

Results for COc1ccc(NC(=O)c2cc(-c3ccco3)on2)cc1 ?
PG9 Ab binder: 0.0; NR2E3 ag-1: 4.1; MT1-MMP act inh: 3.1; NR2E3 ag-2: -77.9; Rev-erbA mod: -4.7; SKN-1 block: 15.7

How did COc1ccc2nc(-c3ccc(CN4CCC(c5nc6ccccc6[nH]5)CC4)cc3)c(-c3ccccc3)nc2c1 do in these assays?
PG9 Ab binder: 1.6; Rev-erbA mod: -5.5

Results for CC(C)(C)c1ccc(C(=O)OCC(=O)N2CCC(c3ccccc3)=N2)cc1 ?
PG9 Ab binder: -1.5; NR2E3 ag-1: 0.2; MT1-MMP act inh: 1.4; NR2E3 ag-2: -16.1; Rev-erbA mod: 14.3*; SKN-1 block: 8.8; NR1D1 mod conf: -1.0

What do the screens show for `O=C(Nc1ccc2oc(-c3ccccc3)nc2c1)c1ccncc1`?
PG9 Ab binder: -0.2; NR2E3 ag-1: -0.9; MT1-MMP act inh: -2.0; NR2E3 ag-2: -58.7; Rev-erbA mod: -5.9; SKN-1 block: 18.4

Screens (PubChem BioAssay)
